Measurements from ChEMBL document CHEMBL3525931, “Stereoselective interaction of pantoprazole with ABCG2. II. In vitro flux analysis” (Drug Metab Dispos, 2012).

Experiments:
[1] = target: T1, Broad substrate specificity ATP-binding cassette transporter ABCG2 (Homo sapiens, UniProt Q9UNQ0); experiment: Observed permeability in MDCK2 cells expressing human ABCG2 assessed as ABCG2-mediated apical to basolateral transport at 3 uM after 0.5 to 1 hrs by HPLC method; format: ADME, cell-based; details: mdck-ii
T1 sequence (Q9UNQ0 whole entry): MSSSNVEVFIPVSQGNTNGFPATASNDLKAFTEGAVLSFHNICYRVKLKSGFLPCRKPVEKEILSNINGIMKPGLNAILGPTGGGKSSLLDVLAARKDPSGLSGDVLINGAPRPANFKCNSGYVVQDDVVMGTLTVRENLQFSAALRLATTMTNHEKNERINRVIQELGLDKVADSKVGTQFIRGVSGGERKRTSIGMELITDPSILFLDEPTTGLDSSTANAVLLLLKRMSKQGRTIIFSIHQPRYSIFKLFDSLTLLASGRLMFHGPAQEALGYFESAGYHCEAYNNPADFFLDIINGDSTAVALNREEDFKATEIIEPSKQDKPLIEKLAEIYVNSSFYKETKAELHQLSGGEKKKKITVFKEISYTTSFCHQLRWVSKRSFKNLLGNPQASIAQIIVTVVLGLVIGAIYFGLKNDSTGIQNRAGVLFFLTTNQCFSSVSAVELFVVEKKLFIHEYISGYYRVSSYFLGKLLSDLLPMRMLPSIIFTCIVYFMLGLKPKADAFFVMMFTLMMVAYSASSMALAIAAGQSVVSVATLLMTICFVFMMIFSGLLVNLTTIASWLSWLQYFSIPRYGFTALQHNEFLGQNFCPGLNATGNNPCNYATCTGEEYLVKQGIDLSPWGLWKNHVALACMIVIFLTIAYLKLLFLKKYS
Procedure, shortened: (§1)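 Mock (empty pcDNA3.1) or rat Abcg2/human ABCG2-transfected MDCKII, G418-selected, seeded on 3.0-μm Transwell filters at 1.0×10^6 cells/well, grown 4 days to TEER >200 Ω·cm². Single isomer loaded apical or basolateral in serum-free Opti-MEM I with 0.2 μCi/ml [3H]mannitol, 37°C 5% CO2. Receiver sampled at 0.5 and 1 h. Quantified by HPLC-UV 290 nm. Permeability = initial rate/(area × donor concentration). Efflux ratio = B→A rate / A→B rate. n = 3, mean ± S.D.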

[2] = target: T2, Broad substrate specificity ATP-binding cassette transporter ABCG2 (Rattus norvegicus, UniProt Q80W57); experiment: Observed permeability in MDCK2 cells expressing rat ABCG2 assessed as ABCG2-mediated apical to basolateral transport at 3 uM after 0.5 to 1 hrs by HPLC method; format: ADME, cell-based; details: mdck-ii; procedure, shortened: as §1
T2 sequence (Q80W57 whole entry): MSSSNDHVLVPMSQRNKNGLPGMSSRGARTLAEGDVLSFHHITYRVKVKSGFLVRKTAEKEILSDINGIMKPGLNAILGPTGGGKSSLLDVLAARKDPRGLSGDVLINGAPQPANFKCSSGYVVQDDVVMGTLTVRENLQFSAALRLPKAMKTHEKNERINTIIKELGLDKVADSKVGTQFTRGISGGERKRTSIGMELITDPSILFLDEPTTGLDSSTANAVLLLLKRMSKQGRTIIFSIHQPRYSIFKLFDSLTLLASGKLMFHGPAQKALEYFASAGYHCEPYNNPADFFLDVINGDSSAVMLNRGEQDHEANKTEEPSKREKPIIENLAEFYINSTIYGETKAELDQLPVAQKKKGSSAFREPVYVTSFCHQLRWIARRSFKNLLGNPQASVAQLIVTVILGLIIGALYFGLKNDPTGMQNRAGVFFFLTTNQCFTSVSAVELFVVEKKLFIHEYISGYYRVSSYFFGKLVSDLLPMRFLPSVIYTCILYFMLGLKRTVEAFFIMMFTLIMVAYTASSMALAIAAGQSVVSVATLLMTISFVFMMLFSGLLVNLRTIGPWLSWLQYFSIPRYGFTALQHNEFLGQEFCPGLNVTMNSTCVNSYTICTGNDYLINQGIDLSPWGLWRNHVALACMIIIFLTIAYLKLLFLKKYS

[3] = target: T1, Broad substrate specificity ATP-binding cassette transporter ABCG2; experiment: Observed permeability in MDCK2 cells expressing human ABCG2 assessed as ABCG2-mediated apical to basolateral transport at 10 uM after 0.5 to 1 hrs by HPLC method; format: ADME, cell-based; details: mdck-ii; procedure, shortened: as §1
[4] = target: T1, Broad substrate specificity ATP-binding cassette transporter ABCG2; experiment: Observed permeability in MDCK2 cells expressing human ABCG2 assessed as ABCG2-mediated apical to basolateral transport at 50 uM after 0.5 to 1 hrs by HPLC method; format: ADME, cell-based; details: mdck-ii; procedure, shortened: as §1
[5] = target: T3, ABCG2 (Homo sapiens, UniProt Q9UNQ0); experiment: Asymmetry efflux ratio in MDCK2 cells expressing human ABCG2 assessed as ABCG2-mediated drug transport ratio at 30 uM after 0.5 to 1 hrs by HPLC method; format: ADME, cell-based; procedure, shortened: as §1
T3 sequence (Q9UNQ0 whole entry): T1 sequence (Q9UNQ0 whole entry)

[6] = target: T3, ABCG2; experiment: Asymmetry efflux ratio in MDCK2 cells expressing human ABCG2 assessed as ABCG2-mediated drug transport ratio at 50 uM after 0.5 to 1 hrs by HPLC method; format: ADME, cell-based; procedure, shortened: as §1
[7] = target: T1, Broad substrate specificity ATP-binding cassette transporter ABCG2; experiment: Maximum drug transport rate in MDCK2 cells expressing human ABCG2 assessed as ABCG2-mediated transport by HPLC method; format: ADME, cell-based; details: mdck-ii
Procedure, shortened: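 Kinetics came from the same Transwell bidirectional flux runs in rat Abcg2- or human ABCG2-MDCKII, with donor 3–200 μM single isomer. Cellular concentrations were predicted from a three-compartment model using PS_D from mock cells and PS_PC from mannitol. Apparent apical efflux permeability was fitted against predicted cellular concentration by saturable kinetics to give K_M and T_max.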

[8] = target: T2, Broad substrate specificity ATP-binding cassette transporter ABCG2; experiment: Observed permeability in MDCK2 cells expressing rat ABCG2 assessed as ABCG2-mediated apical to basolateral transport at 30 uM after 0.5 to 1 hrs by HPLC method; format: ADME, cell-based; details: mdck-ii; procedure, shortened: as §1
[9] = target: T2, Broad substrate specificity ATP-binding cassette transporter ABCG2; experiment: Observed permeability in MDCK2 cells expressing rat ABCG2 assessed as ABCG2-mediated basolateral to apical transport at 10 uM after 0.5 to 1 hrs by HPLC method; format: ADME, cell-based; details: mdck-ii; procedure, shortened: as §1
[10] = Observed permeability in MDCK2 cells assessed as apical to basolateral transport at 10 uM after 0.5 to 1 hrs by HPLC method; format: ADME, cell-based, Canis lupus familiaris; details: dog, mdck-ii; procedure, shortened: as §1
[11] = Observed permeability in MDCK2 cells assessed as apical to basolateral transport at 30 uM after 0.5 to 1 hrs by HPLC method; format: ADME, cell-based, Canis lupus familiaris; details: dog, mdck-ii; procedure, shortened: as §1
[12] = Observed permeability in MDCK2 cells assessed as basolateral to apical transport at 3 uM after 0.5 to 1 hrs by HPLC method; format: ADME, cell-based, Canis lupus familiaris; details: dog, mdck-ii; procedure, shortened: as §1
[13] = Observed permeability in MDCK2 cells assessed as basolateral to apical transport at 30 uM after 0.5 to 1 hrs by HPLC method; format: ADME, cell-based, Canis lupus familiaris; details: dog, mdck-ii; procedure, shortened: as §1
[14] = Observed permeability in MDCK2 cells assessed as basolateral to apical transport at 200 uM after 0.5 to 1 hrs by HPLC method; format: ADME, cell-based, Canis lupus familiaris; details: dog, mdck-ii; procedure, shortened: as §1
[15] = Asymmetry efflux ratio in MDCK2 cells assessed as drug transport ratio at 3 uM after 0.5 to 1 hrs by HPLC method; format: ADME, cell-based, Canis lupus familiaris, MDCK-II; details: dog, MDCK; procedure, shortened: as §1
[16] = Asymmetry efflux ratio in MDCK2 cells assessed as drug transport ratio at 50 uM after 0.5 to 1 hrs by HPLC method; format: ADME, cell-based, Canis lupus familiaris, MDCK-II; details: dog, MDCK; procedure, shortened: as §1
[17] = Asymmetry efflux ratio in MDCK2 cells assessed as drug transport ratio at 3 to 200 uM after 0.5 to 1 hrs by HPLC method; format: ADME, cell-based, Canis lupus familiaris, MDCK-II; details: dog, MDCK; procedure, shortened: as §1

COc1ccnc(C[S@@+]([O-])c2nc3cc(OC(F)F)ccc3[nH]2)c1OC
Papp [1]: 30 uL/hr/cm2 | Papp [2]: 12.8 uL/hr/cm2 | Papp [3]: 42.2 uL/hr/cm2 | Papp [4]: 79.6 uL/hr/cm2 | efflux ratio at 30 µM [5]: 5.5 | efflux ratio at 50 µM [6]: 2.45 | Drug transport [7]: 10.2 nmol/hr.cm2 | Papp [8]: 33.5 uL/hr/cm2 | Papp [9]: 229 uL/hr/cm2 | Papp [10]: 114 uL/hr/cm2 | Papp [11]: 110 uL/hr/cm2 | Papp [12]: 117 uL/hr/cm2 | Papp [13]: 116 uL/hr/cm2 | Papp [14]: 140 uL/hr/cm2 | efflux ratio at 3 µM [15]: 1.01 | efflux ratio at 50 µM [16]: 1.09 | efflux ratio at up to 200 µM [17]: 1.04

COc1ccnc(C[S@+]([O-])c2nc3cc(OC(F)F)ccc3[nH]2)c1OC
Papp [1]: 16.9 uL/hr/cm2 | Papp [2]: 7.4 uL/hr/cm2 | Papp [3]: 31.6 uL/hr/cm2 | Papp [4]: 109 uL/hr/cm2 | efflux ratio at 30 µM [5]: 3.12 | efflux ratio at 50 µM [6]: 1.44 | Drug transport [7]: 3.29 nmol/hr.cm2 | Papp [8]: 92.5 uL/hr/cm2 | Papp [9]: 224 uL/hr/cm2 | Papp [10]: 123 uL/hr/cm2 | Papp [11]: 116 uL/hr/cm2 | Papp [12]: 120 uL/hr/cm2 | Papp [13]: 123 uL/hr/cm2 | Papp [14]: 135 uL/hr/cm2 | efflux ratio at 3 µM [15]: 1.01 | efflux ratio at 50 µM [16]: 1.04 | efflux ratio at up to 200 µM [17]: 1.04
